Reference: ChEMBL document CHEMBL2417460, “Synthesis and biological evaluation of berberine-thiophenyl hybrids as multi-functional agents: Inhibition of acetylcholinesterase, butyrylcholinesterase, and Aβ aggregation and antioxidant activity” (Bioorg Med Chem, 2013)
Active and inactive are the calls of the source. No cut-off for these calls is given here.

Key:
[1] = Antioxidant activity assessed as ratio of umol of trolox equivalent to umol of compound after 10 mins by oxygen radical absorbance capacity-fluorescein assay; type: functional
How it was run: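 Fluorescein 300 nM final was preincubated with antioxidant for 10 min at 37 °C, then AAPH was added to 12 mM final. Fluorescence (ex 485/em 535 nm) was read every 60 s for 4 h. Samples were run at […] against a Trolox calibration and an FL+AAPH blank in phosphate buffer. Results are expressed as Trolox equivalents, with mixtures in triplicate and ≥3 independent runs.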

[2] = target: Amyloid-beta precursor protein (Homo sapiens) (UniProt P05067); test: Inhibition of amyloid beta (1-42) (unknown origin) aggregation at 20 uM after 48 hrs by thioflavin-T based fluorimetric assay relative to control
Sequence of Amyloid-beta precursor protein (Homo sapiens) (P05067 whole entry): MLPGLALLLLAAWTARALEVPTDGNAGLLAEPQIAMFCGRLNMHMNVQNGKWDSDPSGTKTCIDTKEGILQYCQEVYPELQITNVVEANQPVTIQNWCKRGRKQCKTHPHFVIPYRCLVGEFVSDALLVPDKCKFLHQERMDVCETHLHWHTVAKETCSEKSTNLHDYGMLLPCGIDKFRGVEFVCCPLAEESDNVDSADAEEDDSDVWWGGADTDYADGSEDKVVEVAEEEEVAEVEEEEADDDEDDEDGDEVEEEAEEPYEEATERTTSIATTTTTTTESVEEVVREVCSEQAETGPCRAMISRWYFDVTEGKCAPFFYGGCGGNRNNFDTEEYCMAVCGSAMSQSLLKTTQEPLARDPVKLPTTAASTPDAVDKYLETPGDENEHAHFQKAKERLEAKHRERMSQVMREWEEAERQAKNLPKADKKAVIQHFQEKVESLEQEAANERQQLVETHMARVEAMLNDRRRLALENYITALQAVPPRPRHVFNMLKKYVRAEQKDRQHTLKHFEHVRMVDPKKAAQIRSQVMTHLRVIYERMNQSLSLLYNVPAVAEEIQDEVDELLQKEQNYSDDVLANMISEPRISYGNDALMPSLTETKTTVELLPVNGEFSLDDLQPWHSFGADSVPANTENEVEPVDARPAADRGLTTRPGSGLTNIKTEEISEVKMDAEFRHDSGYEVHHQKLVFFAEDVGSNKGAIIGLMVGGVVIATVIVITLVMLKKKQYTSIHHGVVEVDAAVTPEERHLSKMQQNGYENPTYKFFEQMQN
How it was run: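 HFIP-pretreated Aβ1–42 was resolubilised in 50 mM phosphate buffer, pH 7.4, and incubated at 37 °C for 48 h (50 μM final peptide) with or without compound at 20 μM. Samples were diluted into 50 mM glycine–NaOH, pH 8.0, containing thioflavin T and scanned for 300 s (ex 450/em 485 nm). Plateau values were averaged after subtracting ThT background.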

[3] = target: T1, Acetylcholinesterase (Electrophorus electricus, UniProt O42275); test: Inhibition of electric eel AChE using acetylthiocholine chloride as substrate preincubated for 15 mins prior to substrate addition by Ellman's method
T1 sequence (O42275 whole entry): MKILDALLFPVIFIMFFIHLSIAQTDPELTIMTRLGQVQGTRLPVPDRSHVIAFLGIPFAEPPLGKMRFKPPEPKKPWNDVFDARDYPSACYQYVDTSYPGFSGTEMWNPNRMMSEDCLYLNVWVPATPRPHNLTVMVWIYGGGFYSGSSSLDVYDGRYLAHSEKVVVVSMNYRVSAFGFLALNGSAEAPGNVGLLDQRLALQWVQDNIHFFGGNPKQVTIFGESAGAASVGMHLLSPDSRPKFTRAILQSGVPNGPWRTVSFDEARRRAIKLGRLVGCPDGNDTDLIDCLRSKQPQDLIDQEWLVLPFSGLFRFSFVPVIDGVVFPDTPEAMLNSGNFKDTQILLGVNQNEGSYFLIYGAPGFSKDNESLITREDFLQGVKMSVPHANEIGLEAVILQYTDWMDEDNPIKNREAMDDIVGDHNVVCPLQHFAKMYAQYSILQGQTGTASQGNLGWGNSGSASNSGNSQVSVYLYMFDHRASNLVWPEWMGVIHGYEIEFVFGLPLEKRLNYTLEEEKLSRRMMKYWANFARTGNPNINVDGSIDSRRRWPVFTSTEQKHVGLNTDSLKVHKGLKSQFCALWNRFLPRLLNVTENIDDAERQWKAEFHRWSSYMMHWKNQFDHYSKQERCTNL

[4] = target: T1, Acetylcholinesterase; test: Mixed-type inhibition of electric eel AChE using acetylthiocholine chloride as substrate by Lineweaver-Burk plot analysis
How it was run: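 Electric eel AChE was pre-incubated with inhibitor at 37 °C for 15 min in 0.1 M phosphate buffer, pH 8.0, with DTNB, then substrate was added. Absorbance at 412 nm was followed at 60 s intervals at 37 °C. Reciprocal plots of initial velocity versus substrate concentration defined the inhibition type.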

[5] = Antioxidant activity assessed as H2O2 scavenging activity at 100 uM after 72 hrs by spectrophotometric analysis; type: functional
How it was run: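 Compound solution was added to H2O2 (0.1 mM) in 0.1 M phosphate buffer, pH 7.4, and incubated for 72 h at 37 °C. Phenol red (0.2 mg/mL) plus horseradish peroxidase (0.4 mg/mL) was added; after 15 min, 1 M NaOH was added and absorbance read at 610 nm. Percent H2O2 reduction = (A_H2O2 − A_sample)/A_H2O2 × 100, with the control holding acetone and no compound.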

[6] = Antioxidant activity assessed as H2O2 scavenging activity measured as compound remaining at 100 uM after 72 hrs by LC/MS analysis; type: functional

SMILES | Activity [1] [equiv] | inhibition [2] [%] | IC50 [3] [nM] | Ki [4] [nM] | Activity [5] | Activity [6]
COc1ccccc1SCCOc1c(OC)ccc2cc3[n+](cc12)CCc1cc2c(cc1-3)OCO2 | 1.94 | 76.8 | 151 | – | – | –
COc1ccc2cc3[n+](cc2c1OCCSc1ccc(C)cc1)CCc1cc2c(cc1-3)OCO2 | 1.86 | 70 | 299 | – | – | –
COc1ccc2cc3[n+](cc2c1OCCSc1ccc(Cl)cc1)CCc1cc2c(cc1-3)OCO2 | 0.82 | – | 484 | – | – | –
Oc1ccc(/C=C/c2cc(O)cc(O)c2)cc1 | – | 61.1 | – | – | – | –
COc1ccc2cc3[n+](cc2c1OCCSc1cccc(C)c1)CCc1cc2c(cc1-3)OCO2 | 1.32 | 72.3 | 207 | – | – | –
CCc1ccccc1SCCOc1c(OC)ccc2cc3[n+](cc12)CCc1cc2c(cc1-3)OCO2 | 1.01 | 74.8 | 83 | – | – | –
COc1ccc2cc3[n+](cc2c1OCCSc1ccccc1C)CCc1cc2c(cc1-3)OCO2 | 1.11 | 73.4 | 77 | 71 | Active | Active
COc1ccc2cc3[n+](cc2c1OCCCCCCSc1ccccc1)CCc1cc2c(cc1-3)OCO2 | 0.77 | – | 972 | – | – | –
COc1ccc2cc3[n+](cc2c1OCCCSc1ccccc1)CCc1cc2c(cc1-3)OCO2 | 0.94 | 70.6 | 257 | – | – | –
COc1ccc2cc3[n+](cc2c1OCCSc1ccccc1)CCc1cc2c(cc1-3)OCO2 | 0.89 | 70.4 | 177 | – | – | –
COc1ccc2cc3[n+](cc2c1OCCCCCSc1ccccc1)CCc1cc2c(cc1-3)OCO2 | 0.89 | – | 543 | – | – | –
COc1ccc2cc3[n+](cc2c1OCCSc1ccccc1F)CCc1cc2c(cc1-3)OCO2 | 1.15 | 73.3 | 87 | – | – | –
COc1ccc2cc3[n+](cc2c1OCCSc1cccc(Cl)c1)CCc1cc2c(cc1-3)OCO2 | 0.47 | – | 233 | – | – | –
COc1ccc2cc3[n+](cc2c1OCCSc1ccccc1Cl)CCc1cc2c(cc1-3)OCO2 | 0.75 | 65.1 | 42 | 18 | – | –
COc1ccc2cc3[n+](cc2c1OC)CCc1cc2c(cc1-3)OCO2 | 0.4 | 35.5 | – | – | – | –
COc1ccc2cc3[n+](cc2c1OCCCCSc1ccccc1)CCc1cc2c(cc1-3)OCO2 | 0.95 | 69.1 | 192 | – | – | –
